These results are taken from ChEMBL document CHEMBL1145336, “1-aryl-3-(4-pyridine-2-ylpiperazin-1-yl)propan-1-one oximes as potent dopamine D4 receptor agonists for the treatment of erectile dysfunction” (J Med Chem, 2006).

Activity calls are given as the source filed them.

The target in data set [1] is T1, D(2) dopamine receptor (Homo sapiens, UniProt P14416). Kind of data set: Antagonist activity at human recombinant D2 receptor expressed in HEK293 cells by FLIPR assay. The data set is classed as functional, cell-based.
T1 sequence (P14416 whole entry): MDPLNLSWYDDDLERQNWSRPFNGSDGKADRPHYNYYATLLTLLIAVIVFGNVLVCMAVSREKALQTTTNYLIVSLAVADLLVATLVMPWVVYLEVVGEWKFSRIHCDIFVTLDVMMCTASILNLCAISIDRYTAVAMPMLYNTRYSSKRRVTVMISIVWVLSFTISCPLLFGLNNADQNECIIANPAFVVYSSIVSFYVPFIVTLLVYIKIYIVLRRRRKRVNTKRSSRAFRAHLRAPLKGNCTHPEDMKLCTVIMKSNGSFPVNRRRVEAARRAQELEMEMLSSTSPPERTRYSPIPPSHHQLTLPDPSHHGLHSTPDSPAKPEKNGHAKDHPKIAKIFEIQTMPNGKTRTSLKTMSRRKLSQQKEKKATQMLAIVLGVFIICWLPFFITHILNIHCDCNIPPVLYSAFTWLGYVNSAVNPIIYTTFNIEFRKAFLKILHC
Data set [2] concerns Rattus norvegicus. Nature of the data set: Activity against penile erection in Wistar rat at 1.0 umol/kg, sc. The data set is classed as functional. In a few lines: (§1)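 Male Wistar rats, dosed subcutaneously, were weighed and adapted to a red-lit testing room for 60 min; experiments ran between 9:00 a.m. and 3:00 p.m. Erections were counted by direct observation for 60 min after dosing. The share of animals with one or more erections was reported as incidence (percent), n = 8-30 rats.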

In data set [3] the target is T2, D(4) dopamine receptor (Homo sapiens, UniProt P21917).
T2 sequence (P21917 whole entry): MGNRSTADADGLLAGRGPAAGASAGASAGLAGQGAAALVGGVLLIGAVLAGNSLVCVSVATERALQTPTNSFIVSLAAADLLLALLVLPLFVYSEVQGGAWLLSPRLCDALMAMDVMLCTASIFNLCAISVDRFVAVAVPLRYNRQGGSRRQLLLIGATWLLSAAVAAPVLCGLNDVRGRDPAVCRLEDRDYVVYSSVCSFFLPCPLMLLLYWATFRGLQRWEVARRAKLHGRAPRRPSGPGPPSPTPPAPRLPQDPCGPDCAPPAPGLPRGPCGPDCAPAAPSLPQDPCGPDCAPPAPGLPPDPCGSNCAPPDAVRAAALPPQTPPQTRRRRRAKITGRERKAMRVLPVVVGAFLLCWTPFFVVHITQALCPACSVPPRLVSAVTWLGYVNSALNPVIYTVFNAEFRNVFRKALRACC
Kind of data set: Activity at human recombinant D4.4 receptor expressed in HEK293 cells by FLIPR assay. The data set is classed as functional, cell-based.

The target in data set [4] is T1, D(2) dopamine receptor. Kind of data set: Displacement of [125I]PIPAT from human recombinant D2L receptor expressed in HEK293 cells. For orientation: In a radioligand displacement assay an active substance lowers the binding of a labelled ligand.
Data set [5] concerns the target T2, D(4) dopamine receptor. Nature of the data set: Displacement of [3H]A-369508 from human recombinant D4.4 receptor expressed in HEK293 cell membrane. It is filed as cell membranes. In outline:
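Competition binding against the D4-selective agonist radioligand [3H]-A-369508, using membranes from HEK-293 cells engineered to express human D4.4. Mean values (SEM, n ≥ 4).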

Data set [6] can be described thus: Bioavailability in rat at 1 mg/kg, po. It is filed as ADME, organism-based. The following applies: in vivo. In outline:
(§2)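 Pharmacokinetics in rat and dog after a 1 mg/kg dose given subcutaneously or orally. Oral bioavailability (F, %), volume of distribution (Vβ, L/kg) and half-life (T1/2, h) were determined.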

Data set [7] in a line: Bioavailability in dog at 1 mg/kg, po. The data set is classed as ADME, organism-based, Canis lupus familiaris. The following applies: in vivo. In outline: as §2
Data set [8] concerns the target T1, D(2) dopamine receptor. Nature of the data set: Agonist activity at human recombinant D2 receptor expressed in HEK293 cells by FLIPR assay. The data set is classed as functional, cell-based. In a few lines: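 Calcium flux (FLIPR) in HEK-293 cells coexpressing recombinant human D2L with chimeric Gqo5. Efficacy is the maximal response relative to 10 µM dopamine (100%). EC50 is the concentration giving half-maximal stimulation. Values are means (SEM, n ≥ 3).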

Data set [9] concerns Rattus norvegicus. Kind of data set: Volume of distribution in rat at 1 mg/kg, sc. The following applies: in vivo. The data set is classed as ADME, organism-based. On the set-up: dose 1 mg/kg, route subcutaneous. In outline: as §2
For data set [10], the system named is Canis familiaris. Nature of the data set: Volume of distribution in dog at 1 mg/kg, sc. It is filed as ADME, organism-based, Canis lupus familiaris. On the set-up: dose 1 mg/kg, route subcutaneous. The following applies: in vivo. In a few lines:
as §2

Data set [11] is described as follows: Half life in dog at 1 mg/kg, po. It is filed as ADME, organism-based, Canis lupus familiaris. On the set-up: dose 1 mg/kg, route oral. The following applies: in vivo. In outline: as §2
Data set [12] deals with Mus musculus. Nature of the data set: Lowering of hypoactivity in mouse at 10 umol/kg by Irvin test. It is filed as functional, organism-based.
Data set [13] has as its system Rattus norvegicus. Nature of the data set: Activity against penile erection in Wistar rat at 0.03 umol/kg, sc. It is filed as functional. In outline: as §1
The species named for data set [14] is Canis familiaris. Nature of the data set: Prolongation of canine cardiac Purkinje fiber repolarization. It is filed as functional, Canis lupus familiaris.
Data set [15] relates to Mustela putorius furo. Nature of the data set: Emetic activity in ferret at 0.03 to 3 umol/kg, sc. It is filed as functional, organism-based.
A short description of data set [16]: Half life in rat at 1 mg/kg, po. The data set is classed as ADME, organism-based. The arrangement: dose 1 mg/kg, route oral. The following applies: in vivo. In outline:
as §2

The subject of data set [17] is Mus musculus. Nature of the data set: Lowering of piloerection in mouse at 10 umol/kg by Irvin test. The data set is classed as functional, organism-based.
Data set [18] concerns Mus musculus. Kind of data set: Lowering of hypothermia in mouse at 10 umol/kg by Irvin test. It is filed as functional, organism-based.
In data set [19] the test system is Mus musculus. Nature of the data set: Lowering of ptosis in mouse at 10 umol/kg by Irvin test. The data set is classed as functional, organism-based.
A short description of data set [20]: Half life in rat at 1 mg/kg, sc. It is filed as ADME, organism-based. On the set-up: dose 1 mg/kg, route subcutaneous. The following applies: in vivo. In outline: as §2
A short description of data set [21]: Bioavailability in rat at 1 mg/kg, sc. It is filed as ADME, organism-based. The following applies: in vivo. In outline:
as §2

Data set [22] has as its system Rattus norvegicus. Kind of data set: Inhibition of (E)-1-(4-chlorophenyl)-3-(4-pyridin-2-ylpiperazin-1-yl)propan-1-one O-methyloxime-induced erectogenic effect in Wistar rat at 3 umol/kg, ip. It is filed as functional, organism-based.

Broadly, the IC50 is the concentration that gives 50% inhibition. For orientation: EC50 means the concentration at which the effect is half-maximal. As usually defined, the Ki is the equilibrium dissociation constant of an inhibitor or competing ligand from its target. For orientation: bioavailability means dose-corrected exposure relative to a reference, in per cent. A higher bioavailability goes with much systemic uptake. For orientation: half-life means the time needed for the level to fall by half in the phase considered. `CO/N=C(\CCN1CCN(c2ccccn2)CC1)c1ccc(F)c(Cl)c1`: the IC50 in [1] was greater than 10000 nM. This compound showed an Activity in [2] of 85%. Besides, the results for the EC50 in [3] and in data set [8] were 148 nM and greater than 10000 nM, respectively. In addition, the Ki in [4] came out at 171 nM; in data set [5], 71.2 nM. For the same compound, the results for the bioavailability in data set [6] and in data set [7] were 18.6% and 42.9%, respectively. In addition, the results for the Vbeta in data set [9] and in data set [10] were 8.2 L/kg and 3.8 L/kg, respectively. Besides, the half-life in data set [11] was 6.1 h.

For the compound `CO/N=C(\CCN1CCN(c2ccccn2)CC1)c1ccc(Cl)cc1`, the IC50 in data set [1] was greater than 10000 nM. For the same compound, the result in data set [12], in data set [17], in [18] and in [19] was Active. Besides, the concentration for a half-maximal effect (EC50) in data set [3] is 37.6 nM; in [8], greater than 10000 nM. In addition, the figures for the Activity in data set [13] and in [14] were 85% and 14.7%, respectively. Further, the outcome in data set [15] was inactive. For the same compound, the Ki is 63.8 nM in data set [4] and 38.2 nM in [5]. For the same compound, the half-life in data set [16] was 2.3 h; in data set [11], 6.2 h; in [20] it was 1.9 h. Further, the bioavailability was determined as 16.3% in data set [6], 39.8% in data set [7] and 94.8% in [21]. In addition, the Vbeta in data set [9] was determined as 4.3 L/kg; in data set [10], 4.8 L/kg.

Turning to `CN1CCN(C2=Nc3cc(Cl)ccc3Nc3ccccc32)CC1`, the result in data set [22] was Active.
